Measured values reported in ChEMBL document CHEMBL1125594 (J Med Chem, 1991).

Assays:
[1] = system: Nucleic Acid; assay: Antitumor potency on human ovarian 2780 cell lines.; type: functional
Summary of the method: (§1)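 Human lines kept in RPMI-1640 with 5% FBS, L-glutamine and penicillin/streptomycin; seeded as single-cell suspensions at 2000 (MCF-7), 500 (WiDr) or 750 (2780) cells/well. Drugs in DMSO, serially diluted in PBS pH 7.4 in half-log steps, were added on day 2 (final DMSO ≤0.1%). Exposure 6 days at 37 °C, 5% CO2. MTT was added for 4 h, formazan dissolved in DMSO, A570 read as % of untreated control. 6 wells per concentration, ≥2 assays, IC50s averaged.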

[2] = system: P388; assay: Antitumor potency on P388 leukemia cells in culture; type: functional, cell-based; conditions: Mus musculus
Summary of the method: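 P388 cells (ATCC CCL-46) plated as a single-cell suspension at 300 cells/well. Drugs in DMSO, serially diluted in PBS pH 7.4 in half-log steps, were added on day 1 (final DMSO ≤0.1%). Exposure 6 days at 37 °C, 5% CO2. MTT was added for 4 h, formazan dissolved in DMSO, absorbance read at 570 nm as % of untreated control. 6 wells per concentration, ≥2 assays, IC50 averaged.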

[3] = system: Nucleic Acid; assay: Antitumor potency on human breast MCF-7 cell lines.; type: functional, cell-based; conditions: MCF7; summary of the method: as §1
[4] = system: Nucleic Acid; assay: Antitumor potency on human colon WIDR cell lines.; type: functional, cell-based; summary of the method: as §1
[5] = species: Mus musculus; assay: Minimum effective dose was measured against P388 leukemia in mice.; type: functional

Structure (SMILES) | IC50 [1] | IC50 [2] | IC50 [3] | IC50 [4] | MED [5]
CO[C@@]12C(COC(N)=O)C3=C(C(=O)C(C)=C(Nc4nc(C)cs4)C3=O)N1CC1NC12 (some centres undefined) | 1.74 nM | 0.5 nM | 3.13 nM | 1.32 nM | 
CO[C@@]12C(COC(N)=O)c3c(O)c(N=C4C=CC(=N)C=C4)c(C)c(O)c3N1CC1NC12 (some centres undefined) | 50 nM | 18.8 nM | 13.1 nM | 28.8 nM | 
CO[C@@]12C(COC(N)=O)C3=C(C(=O)C(C)=C(Nc4cccc(I)c4)C3=O)N1CC1NC12 (some centres undefined) | 1.68 nM | 1.42 nM | 1.87 nM | 0.21 nM | 
CO[C@@]12C(COC(N)=O)C3=C(C(=O)C(C)=C(OC4CC4)C3=O)N1CC1NC12 (some centres undefined) | 0.56 nM | 0.63 nM | 1.12 nM | 0.21 nM | 0.13 µmol/kg
CO[C@@]12C(COC(N)=O)C3=C(C(=O)C(C)=C(NCCc4ccccn4)C3=O)N1CC1NC12 (some centres undefined) | 77.4 nM | 53.5 nM | 22.8 nM | 26.2 nM | 
COC1=C(C)C(=O)C2=C(C1=O)[C@@H](COC(N)=O)[C@@]1(OC)[C@H]3N[C@H]3CN21 [MITOMYCIN A] | 0.22 nM | 0.24 nM | 0.63 nM | 0.052 nM | 0.14 µmol/kg
CO[C@@]12C(COC(N)=O)C3=C(C(=O)C(C)=C(NCCCO)C3=O)N1CC1NC12 (some centres undefined) | 76.4 nM | 459 nM | 132 nM | 102 nM | 
CO[C@@]12C(COC(N)=O)C3=C(C(=O)C(C)=C(OCC4CC4)C3=O)N1CC1NC12 (some centres undefined) | 0.45 nM | 0.31 nM | 0.51 nM | 0.16 nM | 1.03 µmol/kg
CO[C@@]12C(COC(N)=O)C3=C(C(=O)C(C)=C(OCCSc4ccccc4)C3=O)N1CC1NC12 (some centres undefined) | 0.53 nM | 1.21 nM | 1.4 nM | 0.15 nM | 6.73
CO[C@@]12C(COC(N)=O)C3=C(C(=O)C(C)=C(Nc4ccc5[nH]ccc5c4)C3=O)N1CC1NC12 (some centres undefined) | 3.1 nM |  | 1.1 nM | 1.07 nM | 
CO[C@@]12C(COC(N)=O)C3=C(C(=O)C(C)=C(Nc4ccccc4)C3=O)N1CC1NC12 (some centres undefined) | 2.6 nM | 1.71 nM | 1.32 nM | 1.09 nM | 
CO[C@@]12C(COC(N)=O)c3c(O)c(/N=C4\C=CC(=O)C([N+](=O)[O-])=C4)c(C)c(O)c3N1CC1NC12 (some centres undefined) | 10.8 nM |  | 22.7 nM | 25.5 nM | 
C#CCNC1=C(C)C(=O)C2=C(C1=O)C(COC(N)=O)[C@@]1(OC)C3NC3CN21 (some centres undefined) | 2.1 nM | 9.7 nM | 4.4 nM | 3.9 nM | 
CO[C@@]12C(COC(N)=O)C3=C(C(=O)C(C)=C(Nc4ccc(Br)cc4)C3=O)N1CC1NC12 (some centres undefined) | 1.84 nM | 1.92 nM | 2.66 nM | 1.19 nM | 
CO[C@@]12C(COC(N)=O)C3=C(C(=O)C(C)=C(Nc4ccc(I)cc4)C3=O)N1CC1NC12 (some centres undefined) | 1.6 nM | 1.62 nM | 2.84 nM | 0.63 nM | 
CO[C@@]12C(COC(N)=O)C3=C(C(=O)C(C)=C(OCCSSCCO)C3=O)N1CC1NC12 (some centres undefined) | 1.36 nM | 1.87 nM | 3.92 nM | 1.48 nM | 0.026 µmol/kg
CO[C@@]12C(COC(N)=O)C3=C(C(=O)C(C)=C(Nc4ccc(F)cc4)C3=O)N1CC1NC12 (some centres undefined) | 3.03 nM | 3.03 nM | 1.77 nM | 1.63 nM | 
CO[C@@]12C(COC(N)=O)C3=C(C(=O)C(C)=C(OCCOCCO)C3=O)N1CC1NC12 (some centres undefined) | 36.6 nM | 18.7 nM | 80.6 nM | 25.8 nM | 0.3 µmol/kg
CO[C@@]12C(COC(N)=O)c3c(O)c(/N=C4\C=CC(=O)C(I)=C4)c(C)c(O)c3N1CC1NC12 (some centres undefined) | 29 nM |  | 16.3 nM | 6.52 nM | 
CO[C@@]12C(COC(N)=O)c3c(O)c(N=C4C=CC(=O)C=C4)c(C)c(O)c3N1CC1NC12 (some centres undefined) | 16.4 nM | 5.86 nM | 16.9 nM | 6.3 nM | 
CO[C@@]12C(COC(N)=O)C3=C(C(=O)C(C)=C(OCCO)C3=O)N1CC1NC12 (some centres undefined) | 6.85 nM | 0.71 nM | 3.69 nM | 4.22 nM | 0.017 µmol/kg
CO[C@@]12C(COC(N)=O)C3=C(C(=O)C(C)=C(Nc4ccc([N+](=O)[O-])cc4)C3=O)N1CC1NC12 (some centres undefined) | 0.59 nM | 0.44 nM | 1.53 nM | 0.42 nM | 
CO[C@@]12C(COC(N)=O)C3=C(C(=O)C(C)=C(OCCOc4ccccc4)C3=O)N1CC1NC12 (some centres undefined) | 0.16 nM | 0.082 nM | 0.72 nM | 0.12 nM | 3.5 µmol/kg
COCCOCCOC1=C(C)C(=O)C2=C(C1=O)C(COC(N)=O)[C@@]1(OC)C3NC3CN21 (some centres undefined) | 4.57 nM | 4.1 nM | 8.22 nM | 4.57 nM | 0.11 µmol/kg
CO[C@@]12C(COC(N)=O)C3=C(C(=O)C(C)=C(OCc4ccccc4)C3=O)N1CC1NC12 (some centres undefined) | 0.26 nM | 0.018 nM | 1.43 nM | 0.13 nM | 0.24 µmol/kg
CO[C@@]12C(COC(N)=O)c3c(O)c(/N=C4/C=CN=N4)c(C)c(O)c3N1CC1NC12 (some centres undefined) | 38.5 nM | 15.5 nM | 72.4 nM | 13 nM | 
CO[C@@]12[C@H](COC(N)=O)C3=C(C(=O)C(C)=C(N)C3=O)N1C[C@@H]1N[C@@H]12 [MITOMYCIN] | 14.8 nM | 50.8 nM | 32.2 nM | 13 nM | 
CO[C@@]12C(COC(N)=O)C3=C(C(=O)C(C)=C(OCC4CCC4)C3=O)N1CC1NC12 (some centres undefined) | 0.27 nM | 0.41 nM | 0.21 nM | 0.19 nM | 0.99 µmol/kg
CO[C@@]12C(COC(N)=O)C3=C(C(=O)C(C)=C(NCCc4ccco4)C3=O)N1CC1NC12 (some centres undefined) | 59.5 nM | 26.6 nM | 36.6 nM | 40.3 nM | 
